ChEMBL document CHEMBL1177701, “Synthesis, biological evaluation, and structure-activity relationships of dithiolethiones as inducers of cytoprotective phase 2 enzymes” (J Med Chem, 2010)
Activity calls are given as the source filed them. The rule behind the calls is not given here.

Test system: Rattus norvegicus
Test: Ex vivo induction GCL protein expression in Sprague-Dawley rat bladder at 7.5 umol/kg/day, po for 10 days measured on day 11 by Western blot analysis
Format: functional, organism-based
Outline: (§1)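 Female Sprague-Dawley rats, 3 per group, gavaged once daily with compound at 7.5 µmol/kg or soya oil vehicle for 10 days. Killed on day 11. Bladder homogenized in 10 mM Tris-HCl pH 7.4, 0.25 M sucrose, 1 mM PMSF, 1 µg/ml leupeptin. 25-40 µg protein run by SDS-PAGE, then Western blot, with GAPDH as loading control.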

SMILES	Activity
CCOC(=O)C1CCc2c1ssc2=S (stereo not given)	Active
COC(=O)c1cssc1=S	Active

Test system: Rattus norvegicus
Test: Ex vivo induction GST-alpha protein expression in Sprague-Dawley rat bladder at 7.5 umol/kg/day, po for 10 days measured on day 11 by Western blot analysis
Format: functional, organism-based
Outline: as §1

SMILES	Activity
CCOC(=O)C1CCc2c1ssc2=S (stereo not given)	Active
COC(=O)c1cssc1=S	Active

Test system: Rattus norvegicus
Test: Ex vivo induction GST-mu protein expression in Sprague-Dawley rat bladder at 7.5 umol/kg/day, po for 10 days measured on day 11 by Western blot analysis
Format: functional, organism-based
Outline: as §1

SMILES	Activity
CCOC(=O)C1CCc2c1ssc2=S (stereo not given)	Active
COC(=O)c1cssc1=S	Active

Test system: Rattus norvegicus
Test: Ex vivo induction GST-pi protein expression in Sprague-Dawley rat bladder at 7.5 umol/kg/day, po for 10 days measured on day 11 by Western blot analysis
Format: functional, organism-based
Outline: as §1

SMILES	Activity
CCOC(=O)C1CCc2c1ssc2=S (stereo not given)	inactive
COC(=O)c1cssc1=S	inactive

Test system: not listed separately
Test: Dissociation constant, pKa of the compound
Format: physicochemical

SMILES	pKa
O=C(O)c1cc(=S)ss1	1.2

Test system: NBT2
Test: Induction of NQO1 protein expression in rat NBT2 cells after 24 hrs by Western blot analysis
Format: functional, cell-based
Outline: (§2)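 NBT-II rat bladder carcinoma cells grown in MEM with 10% FBS. Plated overnight, then exposed to compound at 25 or 50 µM for 24 h, with 0.1% DMSO final. Cells trypsinized, lysed with 1 mM PMSF and sonicated. 25-40 µg protein taken for Western blot, GAPDH as loading control. At least two experiments.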

SMILES	Activity
CCOC(=O)C1CCc2c1ssc2=S (stereo not given)	Dose-dependent effect
COC(=O)c1cssc1=S	Dose-dependent effect

Test system: NBT2
Test: Induction of GST-mu protein expression in rat NBT2 cells after 24 hrs by Western blot analysis
Format: functional, cell-based
Outline: as §2

SMILES	Activity
CCOC(=O)C1CCc2c1ssc2=S (stereo not given)	Dose-dependent effect
COC(=O)c1cssc1=S	Dose-dependent effect

Test system: NBT2
Test: Induction of GST-alpha protein expression in rat NBT2 cells after 24 hrs by Western blot analysis
Format: functional, cell-based
Outline: as §2

SMILES	Activity
CCOC(=O)C1CCc2c1ssc2=S (stereo not given)	Dose-dependent effect
COC(=O)c1cssc1=S	Dose-dependent effect

Test system: NBT2
Test: Induction of GST-pi protein expression in rat NBT2 cells at 25 to 50 uM after 24 hrs by Western blot analysis
Format: functional, cell-based
Outline: as §2

SMILES	Activity
CCOC(=O)C1CCc2c1ssc2=S (stereo not given)	inactive
COC(=O)c1cssc1=S	inactive

Test system: NBT2
Test: Induction of GCL protein expression in rat NBT2 cells at 25 to 50 uM after 24 hrs by Western blot analysis
Format: functional, cell-based
Outline: as §2

SMILES	Activity
CCOC(=O)C1CCc2c1ssc2=S (stereo not given)	Active
COC(=O)c1cssc1=S	Active

Test system: Rattus norvegicus
Test: Ex vivo induction of NQO1 in Sprague-Dawley rat liver at 7.5 umol/kg/day, po for 10 days measured on day 11 relative to control
Format: functional
Outline: (§3)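 Organs taken from the same rats used for the bladder study: female Sprague-Dawley, compound at 7.5 µmol/kg/day by gavage or soya oil for 10 days, killed on day 11. GI contents rinsed out under cold water and tissues stored at −80°C. Homogenized in 0.2% Triton X-100 and centrifuged. Supernatant NQO1 activity measured by the Ernster method, expressed as treated/control.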

SMILES	fold change (FC)
CCOC(=O)C1CCc2c1ssc2=S (stereo not given)	1.17
COC(=O)c1cssc1=S	1.07

Test system: Rattus norvegicus
Test: Ex vivo induction of NQO1 in Sprague-Dawley rat kidney at 7.5 umol/kg/day, po for 10 days measured on day 11 relative to control
Format: functional
Outline: as §3

SMILES	fold change (FC)
CCOC(=O)C1CCc2c1ssc2=S (stereo not given)	1.86
COC(=O)c1cssc1=S	1.45

Test system: Rattus norvegicus
Test: Ex vivo induction of NQO1 in Sprague-Dawley rat lung at 7.5 umol/kg/day, po for 10 days measured on day 11 relative to control
Format: functional
Outline: as §3

SMILES	fold change (FC)
CCOC(=O)C1CCc2c1ssc2=S (stereo not given)	1.17
COC(=O)c1cssc1=S	1.07

Test system: Rattus norvegicus
Test: Ex vivo induction of NQO1 in Sprague-Dawley rat duodenum at 7.5 umol/kg/day, po for 10 days measured on day 11 relative to control
Format: functional
Outline: as §3

SMILES	fold change (FC)
CCOC(=O)C1CCc2c1ssc2=S (stereo not given)	1.53
COC(=O)c1cssc1=S	1.17

Test system: Rattus norvegicus
Test: Ex vivo induction of NQO1 in Sprague-Dawley rat jejunum at 7.5 umol/kg/day, po for 10 days measured on day 11 relative to control
Format: functional
Outline: as §3

SMILES	fold change (FC)
CCOC(=O)C1CCc2c1ssc2=S (stereo not given)	1.38
COC(=O)c1cssc1=S	1.13

Test system: Rattus norvegicus
Test: Ex vivo induction of NQO1 in Sprague-Dawley rat ileum at 7.5 umol/kg/day, po for 10 days measured on day 11 relative to control
Format: functional
Outline: as §3

SMILES	fold change (FC)
CCOC(=O)C1CCc2c1ssc2=S (stereo not given)	1.2
COC(=O)c1cssc1=S	0.95

Test system: Rattus norvegicus
Test: Ex vivo induction of NQO1 in Sprague-Dawley rat colon at 7.5 umol/kg/day, po for 10 days measured on day 11 relative to control
Format: functional
Outline: as §3

SMILES	fold change (FC)
CCOC(=O)C1CCc2c1ssc2=S (stereo not given)	1
COC(=O)c1cssc1=S	0.89

Test system: Rattus norvegicus
Test: Ex vivo induction of NQO1 in Sprague-Dawley rat bladder at 7.5 umol/kg/day, po for 10 days measured on day 11 relative to control
Format: functional
Outline: (§4)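 Female Sprague-Dawley rats, 6 per group, gavaged with compound at 7.5 µmol/kg/day or soya oil for 10 days and killed on day 11. Bladder homogenized in ice-cold 0.2% Triton X-100 and cleared by centrifugation. NQO1 activity measured by the Ernster method, GST by the Habig method. Reported as treated/control mean ± SEM, ANOVA with Student-Newman-Keuls test.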

SMILES	fold change (FC)
CCOC(=O)C1CCc2c1ssc2=S (stereo not given)	4.47
O=C(O)c1cc(=S)ss1	1.27
COC(=O)c1cssc1=S	5.05

Test system: Rattus norvegicus
Test: Ex vivo induction of GST in Sprague-Dawley rat bladder at 7.5 umol/kg/day, po for 10 days measured on day 11 relative to control
Format: functional
Outline: as §4

SMILES	fold change (FC)
CCOC(=O)C1CCc2c1ssc2=S (stereo not given)	2.29
O=C(O)c1cc(=S)ss1	1.11
COC(=O)c1cssc1=S	2.69

Test system: Rattus norvegicus
Test: Ex vivo induction of NQO1 in Sprague-Dawley rat stomach at 7.5 umol/kg/day, po for 10 days measured on day 11 relative to control
Format: functional
Outline: as §3

SMILES	fold change (FC)
CCOC(=O)C1CCc2c1ssc2=S (stereo not given)	1.93
COC(=O)c1cssc1=S	2.36

Molecular target: T1, Nuclear factor erythroid 2-related factor 2 (Rattus norvegicus) (UniProt O54968)
T1 sequence (whole entry): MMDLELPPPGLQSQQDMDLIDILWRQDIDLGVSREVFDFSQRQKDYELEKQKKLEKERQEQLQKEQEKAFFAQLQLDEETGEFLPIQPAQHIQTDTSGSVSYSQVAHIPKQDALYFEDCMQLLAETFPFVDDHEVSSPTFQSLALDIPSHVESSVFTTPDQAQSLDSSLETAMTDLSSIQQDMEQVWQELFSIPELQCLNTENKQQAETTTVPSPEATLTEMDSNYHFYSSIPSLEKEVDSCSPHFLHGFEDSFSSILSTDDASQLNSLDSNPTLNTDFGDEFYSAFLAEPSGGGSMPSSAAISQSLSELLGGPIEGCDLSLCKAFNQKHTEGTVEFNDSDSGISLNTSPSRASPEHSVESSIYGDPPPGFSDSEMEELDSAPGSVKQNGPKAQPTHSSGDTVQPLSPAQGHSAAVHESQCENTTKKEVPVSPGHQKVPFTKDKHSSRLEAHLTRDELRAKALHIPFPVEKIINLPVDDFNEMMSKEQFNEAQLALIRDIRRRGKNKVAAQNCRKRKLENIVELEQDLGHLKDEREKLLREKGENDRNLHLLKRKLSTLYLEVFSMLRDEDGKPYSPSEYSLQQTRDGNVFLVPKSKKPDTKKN
Test: Induction of Nrf-mediated NQO1 protein expression in wild type rat NBT2 cells at 25 uM after 24 hrs Western blot analysis
Format: functional, cell-based
Outline: (§5)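 NBT-II cells transfected with Nrf2 stealth RNAi or control RNAi (0.584 nmol per dish, lipofectamine 2000) for 48 h. Then treated with compound at 25 µM or vehicle for 24 h, with 0.1% DMSO final. Lysates analyzed by Western blot for Nrf2, GCL, GST-α, GST-μ and NQO1, with GAPDH as loading control.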

SMILES	Activity
CCOC(=O)C1CCc2c1ssc2=S (stereo not given)	Active
COC(=O)c1cssc1=S	Active

Test system: NBT2
Test: Induction of GCL protein expression in Nrf gene knockout rat NBT2 cells at 25 uM after 24 hrs Western blot analysis
Format: functional, cell-based
Outline: as §5

SMILES	Activity
CCOC(=O)C1CCc2c1ssc2=S (stereo not given)	inactive
COC(=O)c1cssc1=S	inactive

Test system: NBT2
Test: Induction of GST-alpha protein expression in Nrf gene knockout rat NBT2 cells at 25 uM after 24 hrs Western blot analysis
Format: functional, cell-based
Outline: as §5

SMILES	Activity
CCOC(=O)C1CCc2c1ssc2=S (stereo not given)	inactive
COC(=O)c1cssc1=S	inactive

Test system: NBT2
Test: Induction of GST-mu protein expression in Nrf gene knockout rat NBT2 cells at 25 uM after 24 hrs Western blot analysis
Format: functional, cell-based
Outline: as §5

SMILES	Activity
CCOC(=O)C1CCc2c1ssc2=S (stereo not given)	inactive
COC(=O)c1cssc1=S	inactive

Test system: NBT2
Test: Induction of NQO1 protein expression in Nrf gene knockout rat NBT2 cells at 25 uM after 24 hrs Western blot analysis
Format: functional, cell-based
Outline: as §5

SMILES	Activity
CCOC(=O)C1CCc2c1ssc2=S (stereo not given)	inactive
COC(=O)c1cssc1=S	inactive

Molecular target: T1, Nuclear factor erythroid 2-related factor 2 (Rattus norvegicus)
Test: Induction of Nrf in wild type rat NBT2 cells at 25 uM after 24 hrs Western blot analysis
Format: functional, cell-based
Outline: as §5

SMILES	Activity
CCOC(=O)C1CCc2c1ssc2=S (stereo not given)	Active
COC(=O)c1cssc1=S	Active

Test system: NBT2
Test: Induction of Nrf protein expression in Nrf gene knockout rat NBT2 cells at 25 uM after 24 hrs Western blot analysis
Format: functional, cell-based
Outline: as §5

SMILES	Activity
COC(=O)c1cssc1=S	inactive

Molecular target: T1, Nuclear factor erythroid 2-related factor 2 (Rattus norvegicus)
Test: Induction of Nrf-mediated GCL protein expression in wild type rat NBT2 cells at 25 uM after 24 hrs Western blot analysis
Format: functional, cell-based
Outline: as §5

SMILES	Activity
CCOC(=O)C1CCc2c1ssc2=S (stereo not given)	Active
COC(=O)c1cssc1=S	Active

Molecular target: T1, Nuclear factor erythroid 2-related factor 2 (Rattus norvegicus)
Test: Induction of Nrf-mediated GST-alpha protein expression in wild type rat NBT2 cells at 25 uM after 24 hrs Western blot analysis
Format: functional, cell-based
Outline: as §5

SMILES	Activity
CCOC(=O)C1CCc2c1ssc2=S (stereo not given)	Active
COC(=O)c1cssc1=S	Active

Molecular target: T1, Nuclear factor erythroid 2-related factor 2 (Rattus norvegicus)
Test: Induction of Nrf-mediated GST-mu protein expression in wild type rat NBT2 cells at 25 uM after 24 hrs Western blot analysis
Format: functional, cell-based
Outline: as §5

SMILES	Activity
CCOC(=O)C1CCc2c1ssc2=S (stereo not given)	Active
COC(=O)c1cssc1=S	Active
